From ChEMBL document CHEMBL1165965, “Synthesis and structure-activity relationships of 1,2,3,4-tetrahydropyrido[2,3-b]pyrazines as potent and selective inhibitors of the anaplastic lymphoma kinase” (Bioorg Med Chem, 2010)

Experiments:
[1] = molecular target: Serine/threonine-protein kinase 32C (Homo sapiens) (UniProt Q86UX6); assay: Inhibition of YANK3 at 1 uM
[2] = molecular target: Vascular endothelial growth factor receptor 3 (Homo sapiens) (UniProt P35916); assay: Inhibition of FLT4 at 1 uM
In short: (§1)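 Single-concentration screen on the Ambit KINOMEscan platform, run against a panel of 250–400 kinases. Per-kinase inhibition was also summarized as S(90), the fraction of kinases inhibited by more than 90%.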

[3] = molecular target: Proto-oncogene tyrosine-protein kinase ROS (Homo sapiens) (UniProt P08922); assay: Inhibition of ROS1 at 1 uM; in short: as §1
[4] = molecular target: Phosphatidylinositol 4-phosphate 3-kinase C2 domain-containing subunit beta (Homo sapiens) (UniProt O00750); assay: Inhibition of PIK3C2B at 1 uM
[5] = molecular target: Tyrosine-protein kinase JAK1 (Homo sapiens) (UniProt P23458); assay: Inhibition of JAK1 JH1 catalytic domain at 1 uM; in short: as §1
[6] = molecular target: Serine/threonine-protein kinase RIO2 (Homo sapiens) (UniProt Q9BVS4); assay: Inhibition of RIOK2 at 1 uM
[7] = molecular target: T1, Myosin-IIIb (Homo sapiens) (UniProt Q8WXR4); assay: Inhibition of MYO3B at 1 uM
T1 sequence (whole entry): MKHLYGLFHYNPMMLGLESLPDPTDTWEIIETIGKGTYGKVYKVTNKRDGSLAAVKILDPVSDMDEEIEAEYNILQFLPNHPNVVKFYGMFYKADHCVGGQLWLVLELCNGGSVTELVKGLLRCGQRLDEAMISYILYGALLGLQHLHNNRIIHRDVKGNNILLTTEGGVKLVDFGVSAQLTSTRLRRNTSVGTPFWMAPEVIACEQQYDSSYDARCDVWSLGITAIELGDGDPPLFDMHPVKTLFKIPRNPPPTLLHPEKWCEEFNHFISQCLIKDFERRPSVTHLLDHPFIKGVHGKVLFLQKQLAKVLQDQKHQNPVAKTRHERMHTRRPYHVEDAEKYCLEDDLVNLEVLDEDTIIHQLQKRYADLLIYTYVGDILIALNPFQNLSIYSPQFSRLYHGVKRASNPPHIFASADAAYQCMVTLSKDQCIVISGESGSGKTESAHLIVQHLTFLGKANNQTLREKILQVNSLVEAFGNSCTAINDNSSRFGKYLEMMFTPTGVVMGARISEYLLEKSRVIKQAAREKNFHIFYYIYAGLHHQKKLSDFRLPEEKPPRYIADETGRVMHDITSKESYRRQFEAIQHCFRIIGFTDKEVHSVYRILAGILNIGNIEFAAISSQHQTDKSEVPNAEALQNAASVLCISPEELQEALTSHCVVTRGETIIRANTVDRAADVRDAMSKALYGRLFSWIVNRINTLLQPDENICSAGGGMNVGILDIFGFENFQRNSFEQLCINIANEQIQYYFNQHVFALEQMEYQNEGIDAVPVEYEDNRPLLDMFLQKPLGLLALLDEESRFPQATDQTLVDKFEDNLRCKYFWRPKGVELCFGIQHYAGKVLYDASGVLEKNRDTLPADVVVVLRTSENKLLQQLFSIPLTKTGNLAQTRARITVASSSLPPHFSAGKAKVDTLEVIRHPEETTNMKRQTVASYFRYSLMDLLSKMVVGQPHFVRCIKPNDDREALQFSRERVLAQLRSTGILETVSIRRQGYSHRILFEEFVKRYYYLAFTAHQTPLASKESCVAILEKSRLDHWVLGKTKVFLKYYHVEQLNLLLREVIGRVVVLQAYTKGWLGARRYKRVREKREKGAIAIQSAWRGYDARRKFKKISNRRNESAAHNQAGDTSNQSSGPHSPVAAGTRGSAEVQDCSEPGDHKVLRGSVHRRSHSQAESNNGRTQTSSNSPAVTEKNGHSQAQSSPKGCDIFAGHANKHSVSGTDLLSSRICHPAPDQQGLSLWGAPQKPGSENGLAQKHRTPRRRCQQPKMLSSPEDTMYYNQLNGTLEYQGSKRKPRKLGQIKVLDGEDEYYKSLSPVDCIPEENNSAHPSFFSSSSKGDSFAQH

[8] = system: Phosphatidylinositol 4,5-bisphosphate 3-kinase catalytic subunit alpha isoform (Homo sapiens), P42336 [E545A]; assay: Inhibition of PIK3CA E545A mutant at 1 uM
[9] = molecular target: Tyrosine-protein kinase Fes/Fps (Homo sapiens) (UniProt P07332); assay: Inhibition of FES at 1 uM
In short: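 Single-concentration screen using Ambit Bioscience KINOMEscan technology across a panel of 250–400 kinases. Per-kinase inhibition from this screen was summarized as S(90), the fraction of kinases inhibited by more than 90%.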

[10] = molecular target: Serine/threonine-protein kinase PAK 5 (Homo sapiens) (UniProt Q9P286); assay: Inhibition of PAK7 at 1 uM
[11] = molecular target: T2, Serine/threonine-protein kinase 17A (Homo sapiens) (UniProt Q9UEE5); assay: Inhibition of DRAK1 at 1 uM
T2 sequence (whole entry): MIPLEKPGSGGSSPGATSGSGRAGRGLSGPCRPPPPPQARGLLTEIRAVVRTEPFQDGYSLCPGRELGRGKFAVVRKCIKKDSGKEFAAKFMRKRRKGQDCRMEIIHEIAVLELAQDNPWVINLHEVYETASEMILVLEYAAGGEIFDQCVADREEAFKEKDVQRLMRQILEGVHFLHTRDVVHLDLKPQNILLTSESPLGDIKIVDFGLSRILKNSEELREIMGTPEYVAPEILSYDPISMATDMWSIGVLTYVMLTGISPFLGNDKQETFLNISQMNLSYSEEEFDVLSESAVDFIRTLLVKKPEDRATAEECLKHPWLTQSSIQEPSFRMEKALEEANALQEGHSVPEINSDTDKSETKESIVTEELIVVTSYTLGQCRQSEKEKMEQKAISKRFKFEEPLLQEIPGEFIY

[12] = molecular target: T3, 3-phosphoinositide-dependent protein kinase 1 (Homo sapiens) (UniProt O15530); assay: Inhibition of PDPK1 at 1 uM
T3 sequence (whole entry): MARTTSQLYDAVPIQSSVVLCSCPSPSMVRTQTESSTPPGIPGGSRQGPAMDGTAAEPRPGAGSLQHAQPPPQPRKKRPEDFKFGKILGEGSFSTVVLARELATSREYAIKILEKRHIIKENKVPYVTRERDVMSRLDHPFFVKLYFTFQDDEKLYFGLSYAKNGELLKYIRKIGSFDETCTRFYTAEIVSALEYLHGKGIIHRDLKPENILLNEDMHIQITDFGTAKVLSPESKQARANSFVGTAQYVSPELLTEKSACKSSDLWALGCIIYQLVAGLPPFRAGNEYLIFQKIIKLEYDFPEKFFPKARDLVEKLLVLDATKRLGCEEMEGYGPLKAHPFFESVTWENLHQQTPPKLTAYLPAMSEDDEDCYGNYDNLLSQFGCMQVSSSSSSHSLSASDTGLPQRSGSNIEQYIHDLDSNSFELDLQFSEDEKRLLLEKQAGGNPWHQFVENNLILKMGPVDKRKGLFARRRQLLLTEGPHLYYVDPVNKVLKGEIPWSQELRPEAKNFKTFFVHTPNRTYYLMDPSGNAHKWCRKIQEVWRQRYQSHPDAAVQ

Serine/threonine-protein kinase 32C (Homo sapiens), sequence (Q86UX6 whole entry): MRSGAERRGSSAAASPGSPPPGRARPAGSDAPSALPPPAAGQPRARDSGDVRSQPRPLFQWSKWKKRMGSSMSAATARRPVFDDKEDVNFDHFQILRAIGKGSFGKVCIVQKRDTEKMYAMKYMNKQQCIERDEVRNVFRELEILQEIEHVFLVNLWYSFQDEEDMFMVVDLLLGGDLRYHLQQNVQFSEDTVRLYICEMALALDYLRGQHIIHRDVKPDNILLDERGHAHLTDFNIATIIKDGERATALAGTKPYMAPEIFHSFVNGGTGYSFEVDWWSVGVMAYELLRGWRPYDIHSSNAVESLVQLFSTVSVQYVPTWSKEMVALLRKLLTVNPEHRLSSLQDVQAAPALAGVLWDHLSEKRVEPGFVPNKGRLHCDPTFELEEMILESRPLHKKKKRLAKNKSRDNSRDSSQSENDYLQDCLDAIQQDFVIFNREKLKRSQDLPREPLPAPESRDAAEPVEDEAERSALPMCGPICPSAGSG
Tyrosine-protein kinase Fes/Fps (Homo sapiens), sequence (P07332 whole entry): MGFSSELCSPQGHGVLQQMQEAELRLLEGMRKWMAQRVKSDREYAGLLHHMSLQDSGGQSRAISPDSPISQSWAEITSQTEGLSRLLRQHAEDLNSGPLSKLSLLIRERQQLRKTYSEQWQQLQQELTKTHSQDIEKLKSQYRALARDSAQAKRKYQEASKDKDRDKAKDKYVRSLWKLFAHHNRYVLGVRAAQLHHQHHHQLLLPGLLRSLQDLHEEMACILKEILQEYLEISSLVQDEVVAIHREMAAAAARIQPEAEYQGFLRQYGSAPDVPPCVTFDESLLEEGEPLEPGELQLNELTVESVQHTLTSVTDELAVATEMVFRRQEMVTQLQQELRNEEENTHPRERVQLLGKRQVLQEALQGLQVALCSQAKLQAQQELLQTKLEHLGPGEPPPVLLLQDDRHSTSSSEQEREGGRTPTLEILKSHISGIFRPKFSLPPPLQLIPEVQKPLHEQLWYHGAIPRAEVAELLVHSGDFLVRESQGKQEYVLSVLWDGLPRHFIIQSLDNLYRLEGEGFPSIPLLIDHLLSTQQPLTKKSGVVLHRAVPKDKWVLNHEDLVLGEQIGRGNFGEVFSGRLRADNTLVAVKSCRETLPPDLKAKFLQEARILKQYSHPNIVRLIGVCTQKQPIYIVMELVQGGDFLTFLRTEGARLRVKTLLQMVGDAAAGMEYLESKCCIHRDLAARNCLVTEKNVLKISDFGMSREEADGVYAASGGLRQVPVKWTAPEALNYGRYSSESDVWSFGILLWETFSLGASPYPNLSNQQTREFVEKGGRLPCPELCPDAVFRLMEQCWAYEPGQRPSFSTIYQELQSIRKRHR
Tyrosine-protein kinase JAK1 (Homo sapiens), sequence (P23458 whole entry, the tested form may be a part): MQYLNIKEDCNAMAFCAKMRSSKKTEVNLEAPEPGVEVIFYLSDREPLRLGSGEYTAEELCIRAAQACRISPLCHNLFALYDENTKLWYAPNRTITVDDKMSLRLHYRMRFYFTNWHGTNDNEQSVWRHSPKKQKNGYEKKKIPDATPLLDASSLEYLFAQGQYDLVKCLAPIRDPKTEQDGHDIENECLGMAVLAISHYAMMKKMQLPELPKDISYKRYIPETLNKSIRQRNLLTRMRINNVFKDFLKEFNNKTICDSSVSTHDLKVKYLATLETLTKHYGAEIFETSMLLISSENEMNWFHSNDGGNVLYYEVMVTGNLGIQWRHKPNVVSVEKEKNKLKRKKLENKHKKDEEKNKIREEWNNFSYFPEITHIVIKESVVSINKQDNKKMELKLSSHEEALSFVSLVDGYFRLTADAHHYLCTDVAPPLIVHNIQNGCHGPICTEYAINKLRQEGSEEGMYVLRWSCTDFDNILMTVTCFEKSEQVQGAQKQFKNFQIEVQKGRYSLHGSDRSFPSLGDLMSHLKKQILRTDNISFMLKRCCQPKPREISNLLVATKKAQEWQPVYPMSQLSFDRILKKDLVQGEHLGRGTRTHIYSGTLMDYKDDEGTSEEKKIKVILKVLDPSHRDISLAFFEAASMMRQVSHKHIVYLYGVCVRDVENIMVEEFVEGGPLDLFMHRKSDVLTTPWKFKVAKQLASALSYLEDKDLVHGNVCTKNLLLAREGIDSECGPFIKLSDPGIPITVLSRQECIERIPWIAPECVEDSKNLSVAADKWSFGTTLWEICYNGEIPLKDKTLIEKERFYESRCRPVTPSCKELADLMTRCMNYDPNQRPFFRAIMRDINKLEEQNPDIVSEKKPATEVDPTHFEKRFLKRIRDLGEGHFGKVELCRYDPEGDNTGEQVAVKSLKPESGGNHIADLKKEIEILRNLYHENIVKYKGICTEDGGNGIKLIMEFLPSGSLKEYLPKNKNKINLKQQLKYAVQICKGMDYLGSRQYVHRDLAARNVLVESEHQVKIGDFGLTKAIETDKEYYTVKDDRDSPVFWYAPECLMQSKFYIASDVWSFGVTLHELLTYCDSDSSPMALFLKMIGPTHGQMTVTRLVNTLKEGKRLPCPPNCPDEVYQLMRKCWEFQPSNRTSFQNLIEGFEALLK
Serine/threonine-protein kinase RIO2 (Homo sapiens), sequence (Q9BVS4 whole entry, looked up): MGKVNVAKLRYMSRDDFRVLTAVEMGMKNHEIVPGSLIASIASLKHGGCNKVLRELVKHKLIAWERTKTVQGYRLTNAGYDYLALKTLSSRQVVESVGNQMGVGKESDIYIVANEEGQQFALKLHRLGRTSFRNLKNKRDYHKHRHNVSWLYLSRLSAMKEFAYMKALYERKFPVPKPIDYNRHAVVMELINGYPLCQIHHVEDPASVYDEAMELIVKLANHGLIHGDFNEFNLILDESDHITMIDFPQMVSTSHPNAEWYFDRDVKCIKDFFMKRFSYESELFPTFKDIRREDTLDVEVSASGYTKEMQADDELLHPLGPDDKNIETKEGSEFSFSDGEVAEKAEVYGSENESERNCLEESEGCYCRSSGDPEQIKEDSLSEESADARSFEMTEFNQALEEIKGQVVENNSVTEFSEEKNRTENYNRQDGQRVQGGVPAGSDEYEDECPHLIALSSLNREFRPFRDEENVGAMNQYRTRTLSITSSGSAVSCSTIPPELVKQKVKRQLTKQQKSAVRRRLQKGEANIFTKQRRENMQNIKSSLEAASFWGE
Vascular endothelial growth factor receptor 3 (Homo sapiens), sequence (P35916 whole entry): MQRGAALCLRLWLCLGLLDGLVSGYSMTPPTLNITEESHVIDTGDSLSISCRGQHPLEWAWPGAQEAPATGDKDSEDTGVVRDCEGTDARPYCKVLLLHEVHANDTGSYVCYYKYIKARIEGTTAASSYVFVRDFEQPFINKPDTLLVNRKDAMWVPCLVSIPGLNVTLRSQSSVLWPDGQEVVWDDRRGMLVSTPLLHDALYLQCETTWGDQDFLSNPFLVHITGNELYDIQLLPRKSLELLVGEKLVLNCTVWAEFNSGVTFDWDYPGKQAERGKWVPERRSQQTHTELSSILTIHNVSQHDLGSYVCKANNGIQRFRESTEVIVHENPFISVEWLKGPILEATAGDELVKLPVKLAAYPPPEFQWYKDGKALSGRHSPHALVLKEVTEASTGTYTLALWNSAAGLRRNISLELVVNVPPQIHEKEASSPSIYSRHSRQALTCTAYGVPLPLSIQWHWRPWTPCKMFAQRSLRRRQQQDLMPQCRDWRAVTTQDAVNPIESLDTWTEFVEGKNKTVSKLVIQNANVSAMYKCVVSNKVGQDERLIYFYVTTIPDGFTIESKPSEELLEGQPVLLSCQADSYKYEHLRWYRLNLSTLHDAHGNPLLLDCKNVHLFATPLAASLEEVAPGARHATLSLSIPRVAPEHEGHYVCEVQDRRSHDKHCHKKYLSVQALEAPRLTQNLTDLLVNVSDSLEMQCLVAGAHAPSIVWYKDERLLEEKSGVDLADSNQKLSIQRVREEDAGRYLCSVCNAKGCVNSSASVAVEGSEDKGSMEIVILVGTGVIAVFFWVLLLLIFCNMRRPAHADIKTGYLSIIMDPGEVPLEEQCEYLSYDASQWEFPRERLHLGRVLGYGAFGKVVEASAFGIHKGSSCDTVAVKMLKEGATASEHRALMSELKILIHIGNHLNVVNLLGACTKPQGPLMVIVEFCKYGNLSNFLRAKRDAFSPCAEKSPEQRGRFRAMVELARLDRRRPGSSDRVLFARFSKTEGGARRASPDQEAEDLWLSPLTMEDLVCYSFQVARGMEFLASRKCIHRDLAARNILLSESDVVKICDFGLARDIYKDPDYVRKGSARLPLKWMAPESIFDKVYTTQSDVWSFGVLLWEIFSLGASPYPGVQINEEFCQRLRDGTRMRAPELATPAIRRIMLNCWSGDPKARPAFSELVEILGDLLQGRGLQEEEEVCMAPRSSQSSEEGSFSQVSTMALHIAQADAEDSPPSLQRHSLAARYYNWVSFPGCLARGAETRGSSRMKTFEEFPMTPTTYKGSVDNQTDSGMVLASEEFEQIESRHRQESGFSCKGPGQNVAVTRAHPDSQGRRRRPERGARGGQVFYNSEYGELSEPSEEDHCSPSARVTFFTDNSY
Serine/threonine-protein kinase PAK 5 (Homo sapiens), sequence (Q9P286 whole entry, looked up): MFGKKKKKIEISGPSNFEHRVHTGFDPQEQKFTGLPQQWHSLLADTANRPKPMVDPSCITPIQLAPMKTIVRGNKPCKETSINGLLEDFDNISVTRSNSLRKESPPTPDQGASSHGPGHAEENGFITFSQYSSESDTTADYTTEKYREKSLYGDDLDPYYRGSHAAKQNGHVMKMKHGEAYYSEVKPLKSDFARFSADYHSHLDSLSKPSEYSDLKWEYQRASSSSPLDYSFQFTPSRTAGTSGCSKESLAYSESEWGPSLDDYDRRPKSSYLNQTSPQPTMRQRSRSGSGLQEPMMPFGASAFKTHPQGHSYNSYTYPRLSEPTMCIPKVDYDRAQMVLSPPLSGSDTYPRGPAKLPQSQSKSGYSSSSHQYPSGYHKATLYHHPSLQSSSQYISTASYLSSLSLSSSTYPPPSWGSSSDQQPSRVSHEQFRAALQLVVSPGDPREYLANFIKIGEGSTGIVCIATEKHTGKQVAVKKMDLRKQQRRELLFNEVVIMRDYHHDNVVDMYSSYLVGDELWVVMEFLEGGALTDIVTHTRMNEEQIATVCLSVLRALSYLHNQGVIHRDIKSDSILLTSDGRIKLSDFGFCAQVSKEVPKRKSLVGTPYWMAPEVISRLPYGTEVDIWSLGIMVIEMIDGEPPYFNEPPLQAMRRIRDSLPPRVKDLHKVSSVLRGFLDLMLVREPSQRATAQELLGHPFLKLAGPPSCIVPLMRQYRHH

SMILES | inhibition [1] | inhibition [2] | inhibition [3] | inhibition [4] | inhibition [5] | inhibition [6] | inhibition [7] | inhibition [8] | inhibition [9] | inhibition [10] | inhibition [11] | inhibition [12]
CN1CCN(c2ccc(-c3cnc4c(c3)N(Cc3cc(F)ccc3F)CCN4)cn2)CC1 | < 50% | < 50% | 67.5% | < 50% | 88% | < 50% | < 50% | < 50% | < 50% | < 50% | < 50% | < 50%
CC(=O)N1CCN(c2cc(-c3cnc4c(c3)N(Cc3cc(Cl)ccc3C(F)(F)F)CCN4)ccn2)CC1 | < 50% | < 50% | 79% | < 50% | 96% | < 50% | < 50% | < 50% | < 50% | < 50% | < 50% | < 50%
CN1CCN(c2ccc(-c3cnc4c(c3)N(Cc3c(F)ccc(F)c3Cl)CCN4)cn2)CC1 | < 50% | < 50% | 73% | < 50% | < 50% | < 50% | < 50% | < 50% | < 50% | < 50% | < 50% | < 50%
FC(F)(F)c1ccc(Cl)cc1CN1CCNc2ncc(-c3ccnc(N4CCNCC4)c3)cc21 | < 50% | < 50% | 92% | < 50% | 78% | < 50% | < 50% | < 50% | < 50% | < 50% | < 50% | < 50%
CN1CCN(c2ccc(-c3cnc4c(c3)N(Cc3cc(Cl)ccc3Cl)CCN4)cn2)CC1 | < 50% | < 50% | < 50% | < 50% | 89% | < 50% | < 50% | < 50% | < 50% | < 50% | < 50% | < 50%
O=C(c1ccc(-c2cnc3c(c2)N(Cc2cc(Cl)ccc2C(F)(F)F)CCN3)cc1)N1CCC(N2CCCC2)CC1 | < 50% | 84.5% | 80.7% | – | < 50% | – | – | – | < 50% | < 50% | – | < 50%
O=C(O)c1ccc(-c2cnc3c(c2)N(Cc2cc(Cl)ccc2C(F)(F)F)CCN3)cc1 | < 50% | < 50% | 66.7% | – | – | – | – | – | < 50% | < 50% | – | < 50%
CN1CCN(c2ccc(-c3cnc4c(c3)N(Cc3cc(Cl)ccc3C(F)(F)F)CCN4)cn2)CC1 | < 50% | < 50% | 72% | < 50% | 93% | < 50% | < 50% | < 50% | < 50% | < 50% | < 50% | < 50%
O=C(c1ccc(-c2cnc3c(c2)N(Cc2cc(Cl)ccc2C(F)(F)F)CCN3)cc1)N1CCCCC1 | < 50% | < 50% | < 50% | – | < 50% | – | – | – | < 50% | < 50% | – | < 50%
COC1CCN(C(=O)c2ccc(-c3cnc4c(c3)N(Cc3cc(Cl)ccc3C(F)(F)F)CCN4)cc2)CC1 | < 50% | < 50% | 78.2% | – | < 50% | – | – | – | < 50% | < 50% | – | < 50%
